The results in this text go back to ChEMBL document CHEMBL3352472, “Discovery of 4-aryl-7-hydroxyindoline-based P2Y1 antagonists as novel antiplatelet agents” (J Med Chem, 2014).

The IC50 is the concentration needed to halve the response being measured.

SMILES strings stand for the structures.

A short description of data set [1]: Metabolic stability in human liver microsomes assessed as compound remaining at 0.5 uM after 10 mins. To be noted: read-out: Stability. Type of data set: ADME. In a few lines:
(§1)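 Compound at 0.5 μM incubated 10 min with 1 mg/mL human, rat or mouse liver microsomes; percentage of parent remaining reported.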
For orientation: Liver microsomes are vesicles of endoplasmic reticulum, rich in cytochrome P450 enzymes.

Data set [2] in a line: Metabolic stability in rat liver microsomes assessed as compound remaining at 0.5 uM after 10 mins. The format is ADME. To be noted: read-out: Stability. In a few lines:
as §1

A short description of data set [3]: Metabolic stability in mouse liver microsomes assessed as compound remaining at 0.5 uM after 10 mins. To be noted: read-out: Stability. Type of data set: ADME. In a few lines:
as §1

In a further data set the target is P2Y purinoceptor 1 (Homo sapiens, UniProt P47900). Nature of the data set: Antagonist activity at P2Y1 receptor in washed human platelets assessed as 1 uM 2-methylthio-ADP-induced calcium flux by FLIPR assay. The format is functional. Background: Calcium flux is commonly read through the fluorescence of an indicator in the cells.
Chain of P2Y purinoceptor 1 (P47900 whole entry): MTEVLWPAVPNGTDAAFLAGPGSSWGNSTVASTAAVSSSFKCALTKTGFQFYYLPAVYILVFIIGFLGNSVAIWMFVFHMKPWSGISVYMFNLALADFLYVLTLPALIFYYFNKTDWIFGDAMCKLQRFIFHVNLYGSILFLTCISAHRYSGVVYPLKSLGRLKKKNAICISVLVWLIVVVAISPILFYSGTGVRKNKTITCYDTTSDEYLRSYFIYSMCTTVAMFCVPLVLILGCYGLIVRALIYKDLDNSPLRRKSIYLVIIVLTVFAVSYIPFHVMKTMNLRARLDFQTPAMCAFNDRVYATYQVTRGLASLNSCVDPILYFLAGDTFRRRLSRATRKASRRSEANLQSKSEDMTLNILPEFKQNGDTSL

Regarding `CC1(C)CN(c2ccccc2NC(=O)Nc2ccc(OC(F)(F)F)cc2)c2c(O)c(F)cc(-c3ccc(Cl)cc3)c21`, the remaining at 10 min, 0.5 µM in data set [1] was found to be 88%; in data set [2] it was 100%; in data set [3], 80%.

For `CC1(C)CN(c2ccccc2NC(=O)Nc2ccc(OC(F)(F)F)cc2)c2c(O)cc(F)c(-c3cnc(Cl)cn3)c21`, the remaining at 10 min, 0.5 µM in data set [1] was 77%; in data set [2], 83%; in data set [3], 67%.

Consider `CC1(C)CN(c2ccccc2NC(=O)Nc2ccc(OC(F)(F)F)cc2)c2c(O)ccc(Cl)c21`, for which the half-inhibitory concentration (IC50) at P2Y purinoceptor 1 is 0.39 nM. Moreover, the remaining at 10 min, 0.5 µM in data set [1] came to 66%; in data set [2], 57%; in data set [3], 58%.

Turning to `CCOC(=O)C1(C)CN(c2ccccc2NC(=O)Nc2ccc(OC(F)(F)F)cc2)c2c(O)ccc(Cl)c21` (configuration not stated), at P2Y purinoceptor 1, the half-maximal inhibitory concentration (IC50) is 0.09 nM.

Take `CC1(C)CN(c2ccccc2NC(=O)Nc2ccc(OC(F)(F)F)cc2)c2c(O)cc(F)c(-c3ncc(F)cn3)c21`: the IC50 on P2Y purinoceptor 1 amounted to 0.3 nM. The remaining at 10 min, 0.5 µM was 41% in data set [1], 61% in data set [2] and 42% in data set [3].

For `CC1(C)CN(c2ccccc2NC(=O)Nc2ccc(OC(F)(F)F)cc2)c2c(O)cc(F)c(-c3ccc(F)cc3)c21`, the IC50 at P2Y purinoceptor 1 came out at 0.23 nM. Besides, the remaining at 10 min, 0.5 µM in data set [1] came to 73%; in data set [2], 84%; in data set [3] it was 77%.

As to `CC1(C)CN(c2ccccc2NC(=O)Nc2ccc(OC(F)(F)F)cc2)c2c(O)cc(F)c(-c3ccc(C(F)(F)F)cn3)c21`, the concentration for half-maximal inhibition (IC50) on P2Y purinoceptor 1 amounted to 0.57 nM. The remaining at 10 min, 0.5 µM in data set [1] came out at 100%; in data set [2], 97%; in data set [3], 65%.

As to `CC1(C)CN(c2ccccc2NC(=O)Nc2ccc(OC(F)(F)F)cc2)c2c(O)ccc(-c3ccc(F)cc3F)c21`, the IC50 at P2Y purinoceptor 1 is 0.52 nM. Besides, the remaining at 10 min, 0.5 µM in data set [1] stood at 81%; in data set [2] it was 72%; in data set [3] it was 79%.

Consider `CC1(C)CN(c2ccccc2NC(=O)Nc2ccc(OC(F)(F)F)cc2)c2c(O)c(F)cc(-c3ccc(F)cc3)c21`, for which the IC50 at P2Y purinoceptor 1 was found to be 0.45 nM. The figures for the remaining at 10 min, 0.5 µM in data set [1], in data set [2] and in data set [3] were 80%, 71% and 66%, respectively.

In the case of `CC1(C)CN(c2ccccc2NC(=O)Nc2ccc(OC(F)(F)F)cc2)c2c(O)ccc(-c3ccc(Cl)cc3)c21`, the IC50 on P2Y purinoceptor 1 was found to be 0.13 nM. Besides, the remaining at 10 min, 0.5 µM came to 84% in data set [1], 83% in data set [2] and 78% in data set [3].

Consider `CC1(C)CN(c2ccccc2NC(=O)Nc2ccc(OC(F)(F)F)cc2)c2c(O)cc(F)c(-c3ccc(C(F)(F)F)nc3)c21`, for which the half-maximal inhibitory concentration (IC50) on P2Y purinoceptor 1 amounted to 0.51 nM. In addition, the remaining at 10 min, 0.5 µM in data set [1] amounted to 68%; in data set [2], 69%; in data set [3] it was 73%.

For the molecule `CC1(C)CN(c2ccccc2NC(=O)Nc2ccc(OC(F)(F)F)cc2)c2c(O)cc(F)c(-c3cc(F)nc(F)c3)c21`, the IC50 at P2Y purinoceptor 1 was determined as 0.47 nM. Also, the remaining at 10 min, 0.5 µM turned out to be 75% in data set [1], 80% in data set [2] and 75% in data set [3].

Regarding `Cc1nc(NC(=O)Nc2ccccc2N2CC(C)(C)c3c(-c4ccc(F)cc4)ccc(O)c32)cs1`, the IC50 at P2Y purinoceptor 1 was determined as 0.08 nM. The remaining at 10 min, 0.5 µM in data set [1] was found to be 95%; in data set [2], 55%; in data set [3], 52%.

Turning to `CC(C)(C)CN1CCCC1c1ccc(NC(=O)Nc2ccccc2N2CC(C)(C)c3c(-c4ccc(F)cc4)ccc(O)c32)cc1` (configuration not stated), the IC50 on P2Y purinoceptor 1 stood at 0.04 nM. The remaining at 10 min, 0.5 µM in data set [1] worked out at 45%; in data set [2] it was 34%; in data set [3], 52%.

`CC1(C)CN(c2ccccc2NC(=O)Nc2nc3ccc(Cl)nc3s2)c2c(O)ccc(Cl)c21`: the IC50 on P2Y purinoceptor 1 turned out to be 0.14 nM.
